# Tests used:
# [1] = target: T1, Cannabinoid receptor 2 (Homo sapiens, UniProt P34972); assay: Displacement of [3H]-CP-55940 from human CB2 receptor expressed in CHO cell membranes after 1 hr by beta-counting analysis
# [2] = target: T1, Cannabinoid receptor 2; assay: Displacement of [3H]-CP-55940 from human CB2 receptor expressed in CHO cell membranes at 10 uM after 1 hr by beta-counting analysis
# Summary of the method: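 Competition binding to hCB2-CHO membranes (40 μg) with [3H]-CP-55,940 1 nM in Tris-HCl/MgCl2/EDTA/0.5% BSA buffer, pH 7.4, 1 h at 30°C. Final DMSO was below 0.1%. Filtration on GF/B, then β-count; HU-210 10 µM defined nonspecific binding. Compounds were first screened at 10 μM.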
# [3] = target: T2, Cannabinoid receptor 1 (Homo sapiens, UniProt P21554); assay: Displacement of [3H]-CP-55940 from human CB1 receptor expressed in CHO cell membranes after 1 hr by beta-counting analysis
# T2 sequence (P21554 whole entry): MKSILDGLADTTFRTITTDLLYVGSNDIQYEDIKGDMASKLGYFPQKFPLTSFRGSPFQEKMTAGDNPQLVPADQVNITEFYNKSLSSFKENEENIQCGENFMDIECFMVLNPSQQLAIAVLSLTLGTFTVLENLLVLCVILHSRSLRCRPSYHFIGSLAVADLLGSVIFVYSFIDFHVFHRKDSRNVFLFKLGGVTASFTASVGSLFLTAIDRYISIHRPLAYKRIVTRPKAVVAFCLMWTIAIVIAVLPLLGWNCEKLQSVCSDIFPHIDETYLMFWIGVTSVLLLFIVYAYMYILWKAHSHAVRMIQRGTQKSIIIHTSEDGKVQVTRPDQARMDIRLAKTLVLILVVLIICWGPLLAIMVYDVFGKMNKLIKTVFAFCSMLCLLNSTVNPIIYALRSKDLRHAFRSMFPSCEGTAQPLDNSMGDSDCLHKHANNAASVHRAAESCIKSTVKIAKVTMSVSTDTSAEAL
# [4] = species: Homo sapiens; assay: Selectivity index, ratio of Ki for human CB1 receptor expressed in CHO cell membranes to Ki for human CB2 receptor expressed in CHO cell membranes; type: cell-based
# [5] = target: T1, Cannabinoid receptor 2; assay: Agonist activity at human CB2 receptor
# [6] = target: T2, Cannabinoid receptor 1; assay: Agonist activity at human CB1 receptor
# [7] = target: T1, Cannabinoid receptor 2; assay: Agonist activity at human CB2 receptor expressed in CHO cell membranes assessed as [35S]GTPgammaS binding after 1 hr by beta-counting analysis; type: functional
# [8] = tested on: HT-29; assay: Cytotoxicity against human HT-29 cells at 10 uM after 72 hrs by MTS assay relative to control; type: cell-based; settings: ht-29, 72 h
# Summary of the method: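 HT29 cells were grown in DMEM-Glutamax with 10% FBS at 37°C and 5% CO2. They were seeded at 3000 cells/well in triplicate and allowed 24 h. Compounds were added at 10 μM with DMSO below 0.1%, for 72 h. Read-out was the MTS colorimetric test, given as % proliferation inhibition from ≥4 experiments in duplicate.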
# [9] = target: T1, Cannabinoid receptor 2; assay: Agonist activity at human CB2 receptor expressed in CHO cell membranes assessed as [35S]GTPgammaS binding after 1 hr by beta-counting analysis relative to control; type: functional
# Summary of the method: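 Membranes from hCB2-CHO cells, 40 μg protein, in 50 mM Tris-HCl, 3 mM MgCl2, 1 mM EDTA, 100 mM NaCl, 0.1% BSA, pH 7.4, with 20 μM GDP. [35S]-GTPγS was 0.05 nM final, 1 h at 30°C. Filtration on GF/B, then β-counting. Nonspecific binding was set with 100 μM Gpp(NH)p.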
# [10] = Aqueous solubility of compound in stimulated gastric fluid after 24 hrs by shake-flask method; type: physicochemical; settings: simulated gastric fluid
# Summary of the method: (§1)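 Solubility was measured by shake-flask for 24 h at room temperature in PBS pH 7.4, simulated gastric fluid or simulated intestinal fluid.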
# [11] = Aqueous solubility of compound in pH 7.4 PBS after 24 hrs by shake-flask method; type: physicochemical; summary of the method: as §1
# [12] = tested on: Mus musculus; assay: Anti-inflammatory activity in C57BL6 mouse model of DSS-induced acute colitis assessed colon weight/size ratio at 10 mg/kg, ip measured on day 9 (reference value: 0.050 +/- 0.0014); type: functional
# [13] = tested on: Mus musculus; assay: Anti-inflammatory activity in C57BL6 mouse model of DSS-induced acute colitis assessed reduction in MPO activity at 10 mg/kg, ip measured on day 9 relative to control; type: functional; settings: 216 h
# Summary of the method: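 DSS-colitis C57BL6 mice were dosed ip at 10 mg/kg daily in hydroxypropyl-β-cyclodextrin, against vehicle controls. Colon was homogenised in phosphate buffer pH 6.0 with 0.5% hexadecyltrimethyl ammonium, then sonicated and freeze-thawed. Supernatant was reacted with o-dianisidine 1 mg/ml and H2O2 0.0005%, and OD read at 450 nm. Results were normalised to Bradford protein; n = 10.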
# [14] = Intrinsic clearance in human liver microsomes at 0.1 mg/ml after 60 mins; type: ADME, Microsome; settings: read-out: CLH
# Summary of the method: (§2)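 Incubation with human liver microsomes at 0.1 mg/mL, 37°C, sampled at 0 and 60 min. Outputs were % remaining at 60 min, half-life and intrinsic clearance in μL/min/mg.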
# [15] = Permeability of the compound across basolateral side to apical side in human Caco2 after 60 mins; type: ADME, cell-based; settings: Caco-2, read-out: permeability
# Summary of the method: (§3)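 Caco-2 monolayers were dosed apical-to-basolateral and basolateral-to-apical, pH 6.5/7.4, at 37°C. Samples were taken at 0 and 60 min, and permeability reported in 10^-6 cm/s.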
# [16] = Protein binding in human plasma assessed as drug recovery after 4 hrs by equilibrium dialysis method; type: ADME, cell-free; settings: read-out: Drug recovery
# Summary of the method: (§4)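 Human plasma protein binding was measured by equilibrium dialysis, 4 h at 37°C. Both % bound and % recovery were reported.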
# [17] = tested on: Mus musculus; assay: Anti-inflammatory activity in C57BL6 mouse model of DSS-induced acute colitis assessed iNos mRNA expression at 10 mg/kg, ip measured on day 9 (reference value: 1 +/- 0.2 a.u.); type: functional
# Summary of the method: (§5)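 Colons came from DSS-colitis C57BL6 mice dosed ip at 10 mg/kg daily in hydroxypropyl-β-cyclodextrin, or given vehicle. Total RNA was extracted and reverse-transcribed. Sod2 and iNos mRNA were measured by SYBR Green RT-qPCR against the PolR2A reference gene. Mean ± SEM, n = 10, Mann-Whitney U test.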
# [18] = Efflux ratio of permeability in human Caco2 after 60 mins; type: ADME, cell-based; settings: Caco-2
# Summary of the method: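 Run by a contract lab. Compound incubated with the Caco-2 cell line at 37 °C, pH 6.5/7.4, sampled at 0 and 60 min. Apparent permeability measured A-B and B-A, and the efflux ratio taken as (B-A)/(A-B).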
# [19] = tested on: Mus musculus; assay: Anti-inflammatory activity in C57BL6 mouse model of DSS-induced acute colitis assessed as body weight change at 10 mg/kg, ip measured on day 9 (reference value: 79.5 +/- 1.8%); type: functional
# [20] = Stability in human liver microsomes assessed as compound remaining at 0.1 mg/ml after 60 mins; type: ADME, Microsome; settings: read-out: Stability; summary of the method: as §2
# [21] = Aqueous solubility of compound in stimulated intestinal fluid after 24 hrs by shake-flask method; type: physicochemical; settings: simulated intestinal fluid; summary of the method: as §1
# [22] = tested on: Mus musculus; assay: Anti-inflammatory activity in C57BL6 mouse model of DSS-induced acute colitis assessed Sod2 mRNA expression at 10 mg/kg, ip measured on day 9 (reference value: 2 +/- 0.4 a.u.); type: functional; summary of the method: as §5
# [23] = Half life in human liver microsomes at 0.1 mg/ml after 60 mins; type: ADME, Microsome; summary of the method: as §2
# [24] = Protein binding in human plasma after 4 hrs by equilibrium dialysis method; type: ADME, cell-free; settings: read-out: PPB (converted); summary of the method: as §4
# [25] = Permeability of the compound across apical side to basolateral side in human Caco2 after 60 mins; type: ADME, cell-based; settings: Caco-2, read-out: permeability; summary of the method: as §3
# T1 sequence (P34972 whole entry): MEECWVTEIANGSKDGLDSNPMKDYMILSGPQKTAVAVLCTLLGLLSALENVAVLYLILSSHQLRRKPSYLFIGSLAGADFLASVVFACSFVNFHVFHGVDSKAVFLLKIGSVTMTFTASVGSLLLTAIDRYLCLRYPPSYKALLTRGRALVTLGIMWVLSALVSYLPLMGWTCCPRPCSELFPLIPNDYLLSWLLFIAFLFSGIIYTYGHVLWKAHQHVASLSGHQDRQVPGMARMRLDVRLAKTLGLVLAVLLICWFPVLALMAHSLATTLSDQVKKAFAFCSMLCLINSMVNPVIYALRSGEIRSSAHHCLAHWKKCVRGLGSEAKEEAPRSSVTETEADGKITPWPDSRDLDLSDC
SMILES,Ki [1],inhibition [2],Ki [3],Ratio Ki [4],further results
CCCCCn1c(=O)sc2cc(/C(=N\O)C34CC5CC(CC(C5)C3)C4)ccc21,251 nM,> 60%,> 1000 nM,> 4,–
CCCCCn1c(=O)sc2cc(C(=O)C3CCCC3)ccc21,210 nM,> 60%,> 1000 nM,> 5,–
CC(C)n1c(=O)sc2cc(C(=O)C34CC5CC(CC(C5)C3)C4)ccc21,281 nM,> 60%,> 1000 nM,> 4,–
CCCCCn1c(=O)sc2ccc(C(=O)C3C(C)(C)C3(C)C)cc21,> 1000 nM,> 60%,–,–,–
CCS(=O)(=O)Nc1ccc2c(c1)nc(C(C)(C)C)n2CC1CCC(F)(F)CC1,–,–,–,–,Ki [5]: 0.87 nM; Ki [6]: 11.7 nM
CCCCCn1c(=O)sc2cc(C(OC)C34CC5CC(CC(C5)C3)C4)ccc21 (stereo not given),344 nM,> 60%,> 1000 nM,> 3,–
CCCCCn1c(=O)oc2cc(C(=O)C34CC5CC(CC(C5)C3)C4)ccc21,> 1000 nM,> 60%,–,–,–
CCCCCn1c(=O)oc2cc(C(=O)C3CCCCC3)ccc21,> 1000 nM,> 60%,–,–,–
CCCCCn1c(=O)sc2cc(C(O)C34CC5CC(CC(C5)C3)C4)ccc21 (stereo not given),272 nM,> 60%,> 1000 nM,> 4,–
CCCCCn1c(=O)oc2cc(C(=O)C3C(C)(C)C3(C)C)ccc21,> 1000 nM,> 60%,–,–,–
CCCC(C)(C)c1ccc2c(c1)OC(C)(C)[C@@H]1CC=C(C)C[C@@H]21,8 nM,–,> 1000 nM,> 125,–
CCCCCn1c(=O)sc2cc(C(=O)C3C(C)(C)C3(C)C)ccc21,> 1000 nM,> 60%,–,–,–
CCCCCn1c(=O)sc2cc(CC34CC5CC(CC(C5)C3)C4)ccc21,144 nM,> 60%,593 nM,4,–
CCCCCn1c(=O)sc2cc(NC(=O)C34CC5CC(CC(C5)C3)C4)ccc21,> 1000 nM,> 60%,–,–,–
CCCCCCn1c(=O)sc2cc(C(=O)C34CC5CC(CC(C5)C3)C4)ccc21,39 nM,> 60%,903 nM,23,EC50 [7]: 32.8 nM; Activity [8]: 0%; Emax [9]: 169%
CCCCn1c(=O)sc2cc(C(=O)C34CC5CC(CC(C5)C3)C4)ccc21,26 nM,> 60%,780 nM,30,EC50 [7]: 150 nM; Activity [8]: 0%; Emax [9]: 152%
CCCCCn1c(=O)sc2cc(C(=O)NC34CC5CC(CC(C5)C3)C4)ccc21,> 1000 nM,> 60%,–,–,–
CC(Cn1c(=O)sc2cc(C(=O)C34CC5CC(CC(C5)C3)C4)ccc21)N(C)C (stereo not given),506 nM,> 60%,–,–,–
CC(C)(C)NC(=O)c1nn(-c2ccc(F)cc2F)c2c1[C@H]1CC[C@@H]2C1 [TEDALINAB],–,–,–,–,Ki [5]: 11.8 nM; Ki [6]: 985 nM
CCCCCn1c(=O)sc2cc(C(=O)C3CCCCC3)ccc21,49.5 nM,> 60%,> 1000 nM,> 20,EC50 [7]: 41.5 nM; Activity [8]: 67%; Emax [9]: 178%
CCCCCn1c(=O)sc2cc(/C(=N\OC)C34CC5CC(CC(C5)C3)C4)ccc21,438 nM,> 60%,–,–,–
CCCCCn1c(=O)sc2cc(C(=O)c3ccccc3)ccc21,> 1000 nM,> 60%,–,–,–
CCCCCn1c(=O)sc2ccc(C(=O)C34CC5CC(CC(C5)C3)C4)cc21,526 nM,> 60%,–,–,–
Cc1c(C(=O)c2cccc3ccccc23)c2cccc3c2n1[C@H](CN1CCOCC1)CO3,–,–,–,–,Emax [9]: 181%
CCCCCn1c(=O)sc2cc(C(=O)C34CC5CC(CC(C5)C3)C4)ccc21,13.5 nM,> 60%,627 nM,46,solubility thermodynamic at 24 h [10]: 183 µM; solubility thermodynamic at 24 h [11]: 1 µM; Ratio [12]: 0.044; EC50 [7]: 41.9 nM; inhibition in vivo at 10 mg/kg [13]: 43%; microsomal CLint [14]: 146 µL/min/mg; Papp B→A at 1 h [15]: 1.3 ×10⁻⁶ cm/s; recovery at 4 h [16]: 100%; Activity [8]: 0%; Activity [17]: 0.4 a.u.; efflux ratio at 1 h [18]: 0.7; Emax [9]: 157%; Activity [19]: 85.9%; remaining at 1 h [20]: 43%; solubility thermodynamic at 24 h [21]: 107 µM; Activity [22]: 1.2 a.u.; half-life [23]: 48 min; fraction unbound at 4 h [24]: 0.11; Papp A→B at 1 h [25]: 1.8 ×10⁻⁶ cm/s
CCCCCn1c(=O)sc2ccc(C(=O)C3CCCCC3)cc21,> 1000 nM,> 60%,–,–,–
